For series [1], the target named is T1, Cholesteryl ester transfer protein (Homo sapiens, UniProt P11597).
T1 sequence (P11597 whole entry): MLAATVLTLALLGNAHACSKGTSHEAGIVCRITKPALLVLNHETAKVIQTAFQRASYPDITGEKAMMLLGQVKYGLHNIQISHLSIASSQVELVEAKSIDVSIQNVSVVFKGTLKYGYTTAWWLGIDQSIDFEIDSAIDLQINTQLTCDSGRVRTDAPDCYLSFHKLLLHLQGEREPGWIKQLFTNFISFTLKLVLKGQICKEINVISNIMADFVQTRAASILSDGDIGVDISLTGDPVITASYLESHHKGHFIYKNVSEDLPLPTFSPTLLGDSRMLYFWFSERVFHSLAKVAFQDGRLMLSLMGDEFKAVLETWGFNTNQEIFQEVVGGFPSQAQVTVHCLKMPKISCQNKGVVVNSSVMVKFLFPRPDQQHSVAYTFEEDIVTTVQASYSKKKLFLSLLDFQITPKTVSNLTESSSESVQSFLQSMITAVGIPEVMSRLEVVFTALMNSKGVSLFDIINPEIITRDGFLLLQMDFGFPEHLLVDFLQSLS
Briefly: Inhibition of recombinant human CETP after 3 hrs using fluorescent cholesteryl containing HDL after 3 hrs by fluorescence assay. Conditions: read-out: IC50.

Series [2] in a line: MRT (0 to infinity) in normal fed guinea pig at 30 mg/kg administered via oral gavage by LC-MS/MS analysis. Type of series: ADME, organism-based, Cavia porcellus. Conditions: in vivo.
Series [3] in a line: AUC (0 to infinity) in normal fed guinea pig at 30 mg/kg administered via oral gavage by LC-MS/MS analysis. The format is ADME, organism-based, Cavia porcellus. More on the design: dose 30 mg/kg, route oral, time infinity. Conditions: in vivo.
Series [4] relates to Cavia porcellus. Briefly: Hypolipidemic activity in high-fat fed guinea pig model assessed as reduction in plasma LDL cholesterol levels at 30 mg/kg administered via oral gavage as qd for 14 days measured 2 hrs post dose on day 14 relative to control. The format is functional. On the set-up: scale not given: the % may be the effect or the level left. Put shortly: (§1)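 Male guinea pigs, 12 weeks old, fed a high-fat diet (2.5% coconut oil, 0.25% cholesterol) for two weeks. Gavage at 30 mg/kg once daily for two weeks while the diet continued. Plasma taken retro-orbitally 2 h after the day-14 dose. HDL-C, LDL-C, TG and TC reported as mean ± SD (n ≥ 6) versus the untreated high-fat model group.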

Series [5] has as its system Mus musculus. In words: Hypolipidemic activity in transgenic ap2-CETPTg mouse model assessed as reduction in plasma total cholesterol levels at 30 mg/kg, po qd for 14 days measured 2 hrs post dose on day 14 by automated lipid analyzer relative to control. The format is functional. On the set-up: scale not given: the % may be the effect or the level left. Summed up:
(§2)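 ap2-CETPTg mice, which express human CETP in adipose tissue. Oral 30 mg/kg once daily for two weeks in DMSO/cremophor/saline 3:4:93. Retro-orbital blood drawn 2 h after the day-14 dose. HDL-C, LDL-C, TG and TC measured on an automated lipid analyzer, mean ± SD (n ≥ 6), versus control group.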

The nature of series [6]: AUC (0 to 48 hrs) in normal fed guinea pig at 30 mg/kg administered via oral gavage by LC-MS/MS analysis. On the set-up: time < 48 hr, dose 30 mg/kg, route oral. The format is ADME, organism-based, Cavia porcellus. To be noted: in vivo.
Series [7] concerns Cavia porcellus. In words: Hypolipidemic activity in high-fat fed guinea pig model assessed as reduction in plasma total cholesterol levels at 30 mg/kg administered via oral gavage as qd for 14 days measured 2 hrs post dose on day 14 relative to control. The format is functional. On the set-up: scale not given: the % may be the effect or the level left. Summed up:
as §1

Series [8] deals with Cavia porcellus. In words: Hypolipidemic activity in high-fat fed guinea pig model assessed as reduction in plasma triglyceride levels at 30 mg/kg administered via oral gavage as qd for 14 days measured 2 hrs post dose on day 14 relative to control. The format is functional. On the set-up: scale not given: the % may be the effect or the level left. Summed up: as §1
The test system of series [9] is Mus musculus. In words: Hypolipidemic activity in transgenic ap2-CETPTg mouse model assessed as reduction in plasma triglyceride levels at 30 mg/kg, po qd for 14 days measured 2 hrs post dose on day 14 by automated lipid analyzer relative to control. On the set-up: scale not given: the % may be the effect or the level left. The format is functional. Summed up:
as §2

Series [10] is described as follows: Tmax in normal fed guinea pig at 30 mg/kg administered via oral gavage by LC-MS/MS analysis. Type of series: ADME, organism-based, Cavia porcellus. To be noted: in vivo.
Series [11] can be described thus: Cmax in normal fed guinea pig at 30 mg/kg administered via oral gavage by LC-MS/MS analysis. The format is ADME, organism-based, Cavia porcellus. More on the design: dose 30 mg/kg, route oral. Conditions: in vivo.
Series [12] deals with Cavia porcellus. Briefly: Toxicity in high-fat fed guinea pig model assessed as effect on systolic blood pressure at 30 mg/kg administered via oral gavage as qd for 14 days. Type of series: organism-based. Conditions: in vivo, 336 h.
Series [13] is described as follows: Octanol-water partition coefficient, log P of the compound at pH 7.4 by HPLC based shake flask method. Type of series: physicochemical.
Series [14] has as its system Mus musculus. Briefly: Antihyperlipidemic activity in transgenic ap2-CETPTg mouse model assessed as increase in plasma HDL cholesterol levels at 30 mg/kg, po qd for 14 days measured 2 hrs post dose on day 14 by automated lipid analyzer relative to control. Type of series: functional. Put shortly: as §2
Series [15] can be described thus: MRT (0 to 48 hrs) in normal fed guinea pig at 30 mg/kg administered via oral gavage by LC-MS/MS analysis. Conditions: in vivo. The format is ADME, organism-based, Cavia porcellus.
The test system of series [16] is Cavia porcellus. In words: Drug metabolism in normal fed guinea pig assessed as formation of oleanolic acid at 30 mg/kg administered via oral gavage by LC-MS/MS analysis. Type of series: ADME, organism-based. Conditions: in vivo.
A short description of series [17]: Terminal half life in normal fed guinea pig at 30 mg/kg administered via oral gavage by LC-MS/MS analysis. Type of series: ADME, organism-based, Cavia porcellus. To be noted: in vivo, read-out: beta t1/2 (converted).
Series [18] is described as follows: Aqueous solubility of the compound. Type of series: physicochemical. To be noted: buffer.
In series [19] the test system is Cavia porcellus. In words: Antihyperlipidemic activity in high-fat fed guinea pig model assessed as increase in plasma HDL cholesterol level at 30 mg/kg administered via oral gavage as qd for 14 days measured 2 hrs post dose on day 14 relative to control. Type of series: functional. Put shortly:
as §1

The test system of series [20] is Cavia porcellus. In words: Toxicity in normal fed guinea pig model assessed as effect on systolic blood pressure at 30 mg/kg administered via oral gavage as qd for 14 days. To be noted: in vivo, 336 h. The format is organism-based.
Series [21] relates to Cavia porcellus. In words: Hypolipidemic activity in normal fed guinea pig model assessed as reduction in plasma LDL cholesterol levels at 30 mg/kg administered via oral gavage as qd for 14 days measured 2 hrs post dose on day 14 relative to control. Type of series: functional. On the set-up: scale not given: the % may be the effect or the level left. Put shortly:
(§3)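 Male guinea pigs, 12 weeks old, on normal diet. Gavage at 30 mg/kg once daily for two weeks. Retro-orbital plasma collected 2 h after dosing on day 14. HDL-C and LDL-C reported as mean ± SD (n ≥ 6) versus vehicle control group.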

The subject of series [22] is Mus musculus. In words: Hypolipidemic activity in transgenic ap2-CETPTg mouse model assessed as reduction in plasma LDL cholesterol levels at 30 mg/kg, po qd for 14 days measured 2 hrs post dose on day 14 by automated lipid analyzer relative to control. Type of series: functional. On the set-up: scale not given: the % may be the effect or the level left. Put shortly:
as §2

In series [23] the test system is Cavia porcellus. In words: Antihyperlipidemic activity in normal fed guinea pig model assessed as increase in plasma HDL cholesterol level at 30 mg/kg administered via oral gavage as qd for 14 days measured 2 hrs post dose on day 14 relative to control. The format is functional. Put shortly:
as §3

Each structure is given as a SMILES string.

As to `C=C(C)[C@@H]1CC[C@]2(C(=O)O)CC[C@]3(C)[C@H](CC[C@@H]4[C@@]5(C)CC[C@H](OC(=O)CCCC(=O)O)C(C)(C)[C@@H]5CC[C@]43C)[C@@H]12`, in [1], the IC50 is 38 µM.

Regarding `CC1(C)CC[C@]2(C(=O)O)CC[C@]3(C)C(=CC[C@@H]4[C@@]5(C)CC[C@H](OC(=O)CCN6CCOCC6)C(C)(C)[C@@H]5CC[C@]43C)[C@@H]2C1`, in series [1], the IC50 was 68.5 µM.

As to `CC1(C)CC[C@]2(C(=O)O)CC[C@]3(C)C(=CC[C@@H]4[C@@]5(C)CC[C@H](OC(=O)CCCC(=O)O)C(C)(C)[C@@H]5CC[C@]43C)[C@@H]2C1`, in [1], the IC50 turned out to be 3.5 µM.

As to `CC1(C)CC[C@]2(C(=O)OCC(=O)O)CC[C@]3(C)C(=CC[C@@H]4[C@@]5(C)CC[C@H](OC(=O)CCCC(=O)O)C(C)(C)[C@@H]5CC[C@]43C)[C@@H]2C1`, the IC50 in [1] is 38.9 µM.

With `CC1(C)CC[C@]2(C(=O)O)CC[C@]3(C)C(=CC[C@@H]4[C@@]5(C)CC[C@H](OC(=O)CCCCC(=O)O)C(C)(C)[C@@H]5CC[C@]43C)[C@@H]2C1`, in series [1], the concentration for half-maximal inhibition (IC50) is 7 µM.

As to `CC1(C)CC[C@]2(C(=O)O)CC[C@]3(C)C(=C2C1)CC[C@@H]1[C@@]2(C)CC[C@H](OC(=O)CCCC(=O)O)C(C)(C)[C@@H]2CC[C@]13C`, the IC50 in [1] was determined as 10.3 µM.

For `CC1(C)CC[C@]2(C(=O)O)CC[C@]3(C)C(=CC[C@@H]4[C@@]5(C)CC[C@H](OC(=O)CCC(=O)NCCS(=O)(=O)O)C(C)(C)[C@@H]5CC[C@]43C)[C@@H]2C1`, the IC50 in series [1] was determined as 23.1 µM.

Regarding `CC1(C)CC[C@]2(C(=O)O)CC[C@]3(C)C(=CC[C@@H]4[C@@]5(C)CC[C@H](OC(=O)c6ccccc6C(=O)O)C(C)(C)[C@@H]5CC[C@]43C)[C@@H]2C1`, in series [1], the IC50 was 2.3 µM. This compound also registered an MRT inf in series [2] of 23.4 h. In [3], this compound had an AUC(0-inf) of 10900 ng·h/mL. Further, the Activity in series [4] is 40.8%; in series [5], 5.8%; in [7], 20.3%; in series [8], 27.3%; in series [9] it was 29.3%; in series [12] it was “Non-Toxic”. For the same compound, the Activity was 11.1% in series [14]; 72.8% in [19]; “Non-Toxic” in [20]; 19.8% in series [21]; 34.2% in [22]; 32.3% in [23]. The AUC(0-t) at 48 h in series [6] was 9340 ng·h/mL. Further, the Tmax in [10] is 1.46 h. In series [11], this compound had a Cmax of 1270 ng/mL. The same compound registered a logD in series [13] of 0.49. The compound further showed an MRT last in [15] of 14.9 h. The Drug metabolism entry in series [16] is on record as “Metabolite_Detected”. The half-life in [17] was 1120 min. For the same compound, the solubility entry in series [18] was “Soluble”.

For `C[C@H]1[C@H](C)CC[C@]2(C(=O)O)CC[C@]3(C)C(=CC[C@@H]4[C@@]5(C)CC[C@H](OC(=O)CCCC(=O)O)C(C)(C)[C@@H]5CC[C@]43C)[C@H]12`, the IC50 in [1] turned out to be 3.4 µM.

In general, IC50 refers to the concentration at which inhibition is half-maximal. Broadly, the MRT inf is a mean duration of stay, worked out from the concentration-time curve. The term AUC(0-inf) denotes the area under the concentration-time curve extrapolated to infinity. As a reminder, the AUC(0-t) is the area under the concentration-time curve up to a stated or last time point. A word on the Tmax: it is the time from dosing to the highest level. The term Cmax denotes the maximum level reached in the sampled fluid or tissue. For orientation: logD means the decadic logarithm of the distribution of all forms, ionised or not, between an organic phase and buffer at a given pH. A word on the MRT last: it is a mean duration of stay, worked out from the concentration-time curve.

For the origin of these results see ChEMBL document CHEMBL4130378, “Discovery of pentacyclic triterpene 3β-ester derivatives as a new class of cholesterol ester transfer protein inhibitors” (Eur J Med Chem, 2017).
